The source of these data is ChEMBL document CHEMBL1671615 (Antimicrob Agents Chemother, 2008).

Series [1] is described as follows: Plasma concentration in BALB/c mouse at 4 to 5 mg/kg, iv administered as single bolus dose by HPLC. It counts as ADME, organism-based. The arrangement: dose 4-5 mg/kg, route intravenous.
Series [2] deals with Serum. Description: AUC (OBS) in BALB/c mouse serum at 4 to 5 mg/kg, iv administered as single bolus dose by HPLC. The arrangement: dose 4-5 mg/kg, route intravenous. It counts as ADME, organism-based. Particulars: in vivo.
Series [3] can be described thus: Cmax in 10^6 mouse alveolar macrophages at 4 to 5 mg/kg, iv measured after 4 hrs by HPLC. The class given is ADME, organism-based, BALB/c, Macrophage. The arrangement: dose 4-5 mg/kg, route intravenous. The settings on record: in vivo. The essentials: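 After a 100 μg i.v. caudal-vein dose, four mice per time point underwent bronchoalveolar lavage with chilled saline plus 0.5 mM EDTA. Macrophages in the lavage were counted by hemocytometer and lysed, and drug was quantified by HPLC-UV per 10⁶ cells.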

Series [4] in a line: Elimination rate constant in human THP1 cells at 3 ug/ml after 10 mins by HPLC. It counts as ADME, cell-based. Particulars: THP-1 cells.
Series [5] is described as follows: Cmax in 10^6 mouse alveolar macrophages at 4 to 5 mg/kg administered as inhalable dose measured 6 hrs postinhalation by HPLC. It counts as ADME, organism-based, Macrophage. Particulars: in vivo, inhaled_or_intranasal. The arrangement: dose 4-5 mg/kg. The essentials: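 Mice inhaled 100 μg drug as dry-powder microparticles. Four animals per time point were anesthetized, and lungs were lavaged with chilled saline containing 0.5 mM EDTA. Recovered alveolar macrophages were counted by hemocytometer and extracted. Drug was measured by HPLC-UV and expressed per 10⁶ cells.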

Series [6] in a line: Clearance in BALB/c mouse at 4 to 5 mg/kg, iv administered as single bolus dose by HPLC. Details: dose 4-5 mg/kg, route intravenous. The settings on record: in vivo. The class given is ADME, organism-based.
Series [7] relates to Mus musculus. Description: Volume of distribution in BALB/c mouse at 4 to 5 mg/kg, iv administered as single bolus dose by HPLC. The class given is ADME, organism-based. Details: dose 4-5 mg/kg, route intravenous. Particulars: in vivo.
Series [8] in a line: Elimination rate constant in human THP1 cells at 3 ug/ml administered as microparticles after 10 mins by HPLC. The class given is ADME, cell-based. The settings on record: THP-1 cells. The essentials:
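THP-1 cells (10⁶/well) were differentiated with PMA for 14 h, washed, and rested 10 h. Microparticles (12 μg/ml, drug-equivalent 3 μg/ml) were added for 2 h, then washed out. Duplicate wells were lysed by freeze-thaw at serial times and analyzed by HPLC. A one-compartment model with no lag and first-order elimination was fitted.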

Series [9] has as its system Mus musculus. Description: Volume of distribution in BALB/c mouse at 4 to 5 mg/kg administered as inhalable bolus dose by HPLC. It counts as ADME, organism-based. The arrangement: dose 4-5 mg/kg. The settings on record: in vivo, inhaled_or_intranasal. The essentials:
(§1)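 BALB/c mice (25–30 g, either sex, groups of 4) given 100 μg drug by dry-powder inhalation of spray-dried polylactide microparticles (~10 mg charged, fluidized by 30 actuations over 30 s, nose-only). Noncompartmental extravascular-bolus fit; mean ± SD.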

Series [10] concerns Serum. Description: AUC (OBS) in BALB/c mouse serum at 4 to 5 mg/kg administered as inhalable bolus dose by HPLC. It counts as ADME, organism-based. The arrangement: dose 4-5 mg/kg. The settings on record: in vivo, inhaled_or_intranasal. A digest of the protocol: as §1
Series [11] in a line: Plasma concentration in BALB/c mouse at 4 to 5 mg/kg administered as inhalable bolus dose by HPLC. It counts as ADME, organism-based. The arrangement: dose 4-5 mg/kg. The settings on record: inhaled or intranasal. A digest of the protocol:
as §1

Series [12] relates to Mus musculus. Description: (§2) Clearance in BALB/c mouse at 4 to 5 mg/kg administered as inhalable bolus dose by HPLC. It counts as ADME, organism-based. Details: dose 4-5 mg/kg. The settings on record: in vivo, inhaled_or_intranasal. A digest of the protocol: as §1
Series [13] can be described thus: Half life in BALB/c mouse serum at 4 to 5 mg/kg, iv administered as single bolus dose by HPLC. The class given is ADME, organism-based. Details: dose 4-5 mg/kg, route intravenous.
The nature of series [14]: Half life in BALB/c mouse serum at 4 to 5 mg/kg administered as inhalable bolus dose by HPLC. The class given is ADME, organism-based. Particulars: inhaled or intranasal. Details: dose 4-5 mg/kg. The essentials:
as §1

The nature of series [15]: as §2. It counts as ADME, organism-based. Details: dose 4-5 mg/kg. Particulars: BALB/c, in vivo, inhaled or intranasal. A digest of the protocol:
as §1

Usually clearance stands for the volume of plasma or blood freed of the substance per unit of time. For `NNC(=O)c1ccncc1` [ISONIAZID], the Cmax in series [1] came to 3240 ng/mL; in series [3] it was 0.29 µg; in [5], 0.56 µg; in series [11], 2370 ng/mL. For the same compound, the AUC in the series with Serum [2] worked out at 16.64 µg/mL/h; with Serum [10] it was 55.34 µg/mL/h. Further, the values for the k el at 10 min, 3 ug/ml in series [4] and in [8] were 9.44e-06 s⁻¹ and 0.000102 s⁻¹, respectively. In series [6], this compound showed a clearance of 0.0738 mL/min. Besides, the Vz was 41.34 mL with Mus musculus [7] and 1670 mL in the series with Mus musculus [9]. The compound also displayed a CL in the series on Mus musculus [12] of 63.9 mL/h.

By half-life is commonly meant the time in which the quantity being followed falls by half. High values mean slow decline, low ones rapid decline. The CL/F is the apparent clearance, not corrected for the fraction that reaches the circulation. As to `CO[C@H]1/C=C/O[C@@]2(C)Oc3c(C)c(O)c4c(c3C2=O)C2=NC3(CCN(CC(C)C)CC3)NC2=C(NC(=O)/C(C)=C\C=C\[C@H](C)[C@H](O)[C@@H](C)[C@@H](O)[C@@H](C)[C@H](OC(C)=O)[C@@H]1C)C4=O` [RIFABUTIN], the Cmax was found to be 3470 ng/mL in series [1], 0.32 µg in series [3], 1.65 µg in [5] and 1590 ng/mL in series [11]. Besides, the results for the half-life in series [13] and in series [14] were 20.2 h and 119 h, respectively. Besides, the AUC with Serum [2] stood at 90.82 µg/mL/h; in the series with Serum [10] it was 109.35 µg/mL/h. Moreover, the k el at 10 min, 3 ug/ml in series [4] was 1.39e-06 s⁻¹; in series [8] it was 1.67e-05 s⁻¹. Further, the clearance in series [6] is 0.017 mL/min. In addition, the Vz in the series with Mus musculus [7] was found to be 29.52 mL; in the series on Mus musculus [9], 2308.84 mL. This compound showed a CL/F in [15] of 0.195 mL/min.
